PGC1a acetyl inh: inhibitors of PGC1a acetylation signal, primary screen, cell-based, U2OS, AlphaScreen, inhibitor mode. inhibition, % at 15.6 µM. AID 651687, 2012. 350,000 tested, 0.17% active. AlphaScreen anti-acetyl-lysine; with virally co-expressed GCN5 acetyltransferase;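 active means every replicate shows inhibition of at least 40%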;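 further: 0% = neutral control wells and 100% = positive control wells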
Xi reactivation: activators of inactive X chromosome reactivation, primary screen, imaging, XiGFP fibroblasts, GFP high-content imaging, set 2; AID 743238, 2013; XiGFP mouse fibroblasts, % GFP-positive cells imaging, 3 d; cells co-treated with 5-aza-dC sensitizer; scaled so ellipticine positive control = 100%; activation, % at 7.58 µM; 360,000 tested, 0.055% active;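 active means mean normalized replicate activation at least 10% and every replicate at or above 10%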;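 further: 0% = median of on-plate neutral control wells and 100% = ellipticine 6 µM median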
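Material: SV40-immortalized XiGFP fibroblast cells, line 68-5-11 | Buffer or medium: DMEM containing 5-aza-dC | Dosing: One concentration, pinned | Times: 3 d treatment, 15 min room-temperature fixation | Controls: Ellipticine 6 µM positive control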
PAX8 reporter: inhibitors of PAX8-driven TPO luciferase reporter, primary screen, RMG-I cells, single concentration. 360,000 tested, 1.2% active. SteadyGlo, 24 h. inhibition, % at 12.6 µM;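 active means mean replicate inhibition at least 60% with every replicate also reaching 60%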;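 further: luciferase light reporting Pax8 driven TPO promoter activity; plate controls were median of neutral control wells for no effect and mitoxantrone controls for full effect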
EWS-Fli inh: EWS/Fli-driven NR0B1 reporter inhibitors, primary screen, A673 cells, NR0B1 luciferase, luminescence, MLPCN library; viability-normalised; inhibition, % at 12.6 µM; 350,000 tested, 0.67% active;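 active means mean inhibition of at least 50% after viability correction, with every replicate also passing that limit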;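 further: firefly luciferase signal divided by Alamar Blue viability fluorescence both relative to DMSO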
AF4-AF9 inh: inhibitors of AF4 peptide binding to AF9, primary screen, biochemical, AlphaScreen, biotin-AF4 peptide, FLAG-AF9, single point | Protein AF-9 (Homo sapiens), P42568 | inhibition, % at 10 µM | 350,000 tested, 0.47% active | AID 651704, 2012;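 active means every replicate reaching a set inhibition limit, whatever the replicate mean, cut at about 25% in these data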;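 further: 0% = plate neutral control median and 100% = total signal loss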
Target sequence (P42568 whole entry, looked up): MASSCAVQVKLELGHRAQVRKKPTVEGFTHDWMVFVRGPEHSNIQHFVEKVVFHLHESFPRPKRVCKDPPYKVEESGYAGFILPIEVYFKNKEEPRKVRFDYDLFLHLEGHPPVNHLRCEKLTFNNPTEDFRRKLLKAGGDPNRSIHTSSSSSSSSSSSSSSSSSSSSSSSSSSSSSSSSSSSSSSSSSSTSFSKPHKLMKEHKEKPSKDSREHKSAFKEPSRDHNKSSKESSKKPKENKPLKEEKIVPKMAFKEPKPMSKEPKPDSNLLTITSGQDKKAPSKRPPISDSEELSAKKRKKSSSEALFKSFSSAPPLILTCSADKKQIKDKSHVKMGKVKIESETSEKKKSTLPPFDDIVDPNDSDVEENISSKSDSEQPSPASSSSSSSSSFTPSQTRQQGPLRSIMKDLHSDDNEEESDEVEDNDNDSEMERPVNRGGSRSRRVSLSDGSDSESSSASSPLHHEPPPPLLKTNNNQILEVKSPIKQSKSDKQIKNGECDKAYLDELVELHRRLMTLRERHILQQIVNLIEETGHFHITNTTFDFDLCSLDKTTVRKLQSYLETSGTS
INS-1E GSIS act: GLuc luminescence reporter in INS-1E cells, primary screen for activators of glucose-dependent secretion of insulin; INS-1E GLuc reporter insulin secretion, 2-3 h; 370,000 tested, 0.61% active; activation, % at 16.6 µM; AID 743287, 2014;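 active means lowest replicate activation of at least 40%, so every replicate reaches that level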;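 further: 0% = median of neutral control wells and 100% = median of IBMX positive control wells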
* marks the source's active call; other numbers are inactive results; ? = inconclusive; / = no result shown. The list is not random: actives were taken first. Their share in the collection is about 2.1%.

SMILES	PGC1a acetyl inh	Xi reactivation	PAX8 reporter	EWS-Fli inh	AF4-AF9 inh	INS-1E GSIS act
COc1cccc(C(=O)OCCCOC(=O)c2cccc(OC)c2OC)c1OC	/	0	/	/	-4	42*
CCCCCCN(C(=O)CCCCCN1C(=O)NC(c2ccc(-c3ccccc3)cc2)C(C(=O)OCc2ccccc2)=C1C)C(C(=O)NCCCC)c1ccccn1 (centres undefined)	/	0	80*	7	/	-2
C[C@H]1CCCCO[C@@H](CN(C)Cc2ccccc2)[C@@H](C)CN([C@@H](C)CO)C(=O)c2cc(NS(=O)(=O)c3ccc(Cl)cc3)ccc2O1	-4	0	75*	5	7	-30
COc1ccc(CN2CC3(CN(Cc4ccccc4OC)C3)c3c([nH]c4cc(OC)ccc34)[C@H]2CO)cc1	14	0	/	17	14	-1
C[C@@H]1CN([C@H](C)CO)C(=O)c2cc(NC(=O)NC3CCCCC3)ccc2O[C@@H](C)CCCCO[C@H]1CN(C)Cc1ccc(C(F)(F)F)cc1	11	0	105*	-25	-1	13
COc1ccc(NC(=O)c2sc3nc(N4CCOCC4)c4c(c3c2N)CC(C)(C)OC4)cc1	-6	0	-9	-1	-1	26
COc1ccc(-c2ccc(SCc3ccccn3)nn2)cc1OC	/	0	-19	-5	-1	83*
C[C@H](CO)N1C[C@H](C)[C@H](CN(C)CC2CCCCC2)OCCCC[C@H](C)Oc2ccc(NC(=O)Cc3ccccc3)cc2C1=O	-1	-1	-18	-22	2	-6
CCC(=O)N1CC2(CN(Cc3ccc(Cl)cc3)C2)c2c(n(C)c3cc(OC)ccc23)[C@H]1CO	-5	0	8	5	29*	-7
COc1cc(Nc2c3c(nc4ccccc24)CCCC3)cc(OC)c1OC	-14	0	0	22	8	3
COc1cccc(-c2ccc(C3[C@H]4CNC[C@@H]3N4Cc3cc(F)ccc3F)cc2)c1 (some centres undefined)	/	0	/	4	2	2
O=C(c1cccc(S(=O)(=O)NCc2ccccc2)c1)N1CCN(c2ccc(F)cc2)CC1	5	0	16	13	26*	-18
CCCCCCCCN1C(=O)[C@@H](CC(=O)N2CCSCC2)C[C@@]2(C(=O)OC)C1=C[C@H](C1CCCC1)O[C@@H]2C	/	0	-20	9	-1	-34
Cc1cc2nc(-c3ccc[nH]c3=O)[nH]c2cc1C	/	0	57	62*	-3	-9
COc1ccc(S(=O)(=O)Nc2ccc3c(c2)C(=O)N([C@@H](C)CO)C[C@@H](C)[C@@H](CN(C)C(=O)Cc2ccccc2)OCCCC[C@@H](C)O3)cc1	-1	-1	5	-6	0	-29
C[C@@H]1CN([C@@H](C)CO)C(=O)c2cc(NS(C)(=O)=O)ccc2O[C@@H](C)CCCCO[C@@H]1CN(C)S(=O)(=O)c1ccccc1	9	0	-4	4	2	6
CCOC(=O)Cc1csc(NC(=O)c2ccc(Br)o2)n1	2	/	-33	/	/	-1
CCOc1ccc(C(=O)C(CN2CCOCC2)c2ccccc2)cc1 (centres undefined)	32	5	97*	/	/	-9
COC(=O)/C(C#N)=C/c1c(N2CCN(Cc3ccc4c(c3)OCO4)CC2)nc2c(C)cccn2c1=O	/	0	0	10	2	22
CCCC#Cc1ccc([C@@H]2[C@H](CO)N3CCCCN(S(=O)(=O)Cc4ccccc4)C[C@@H]23)cc1	-28	0	117*	59*	12	-17
CCCC#Cc1ccc([C@@H]2[C@@H](CO)N3CCCCN(S(=O)(=O)Cc4ccccc4)C[C@@H]23)cc1	-4	0	-8	-5	-3	-19
COc1cccc(C(=O)N2C[C@H]3[C@@H](c4ccccc42)[C@@H](CO)N3C(C)=O)c1	2	0	-8	-7	-2	-5
CCN1/C(=C/c2ccc3cc(C)ccc3[n+]2C)Sc2ccc3sccc3c21	33	1	100*	53*	16	-36
O=C(C[C@@H]1C[C@H]2c3cc(NS(=O)(=O)c4ccc(F)cc4)ccc3O[C@H]2[C@H](CO)O1)NCc1ccc(Oc2ccccc2)cc1	-30	0	101*	59*	4	-30
Cc1ccc(S(=O)(=O)Nc2ccc3c(c2)C(=O)N([C@H](C)CO)C[C@@H](C)[C@H](CN(C)C(=O)Nc2cccc4ccccc24)OCCCC[C@@H](C)O3)cc1	-12	0	79*	18	-5	-1
SMILES	PGC1a acetyl inh	Xi reactivation	PAX8 reporter	EWS-Fli inh	AF4-AF9 inh	INS-1E GSIS act
C[C@H]1CN([C@@H](C)CO)C(=O)Cc2cc(NC(=O)NC3CCCCC3)ccc2O[C@H]1CN(C)C(=O)Nc1ccc(C(F)(F)F)cc1	0	0	-9	1	-5	-28
COc1ccccc1CNC(=O)COC(=O)c1cc(C)nc2ccccc12	-3	0	0	-9	-1	48*
CNC[C@@H]1OCCCC[C@H](C)Oc2ccc(NC(=O)c3ccncc3)cc2C(=O)N([C@H](C)CO)C[C@@H]1C	1	0	-11	1	2	12
NC(=O)c1c(NC(=O)c2c(F)cccc2F)sc2c1CCN(Cc1ccccc1)C2	3	0	14	-18	-3	/
CC1Cc2ccccc2N1S(=O)(=O)c1cnc(Cl)c(Cl)c1 (centres undefined)	-14	0	30	17	6	5
CCC(=O)N1CC2(CCN(Cc3ccc(Cl)cc3)CC2)c2c([nH]c3cc(OC)ccc23)[C@@H]1CO	-1	0	/	-16	26*	-10
C[C@@H]1CN([C@@H](C)CO)C(=O)c2cc(NC(=O)NC3CCCCC3)ccc2O[C@@H](C)CCCCO[C@H]1CN(C)Cc1ccc(Cl)c(Cl)c1	/	-1	?	2	2	7
CC(=O)Nc1ccc2c(c1)C(=O)N(C)C[C@@H](C)[C@H](CN(C)S(C)(=O)=O)O2	/	0	/	/	/	1
OCCN1CCSC1=S	-3	0	/	-10	0	45*
COc1cc(C(=O)OCC(=O)Nc2sccc2C(N)=O)cc(OC)c1OC	/	0	9	61*	-19	23
C[C@@H]1CN([C@@H](C)CO)C(=O)c2cc(NS(=O)(=O)c3ccccc3)ccc2O[C@H]1CN(C)C(=O)Nc1ccc(F)cc1	4	0	3	/	-1	7
COc1ccccc1C#Cc1ccc([C@@H]2[C@@H](C#N)N(C(=O)C3CCCCC3)[C@@H]2CO)cc1	2	0	3	1	3	3
COc1ccc2c(c1)c(/C=N/Nc1nc3ccccc3[nH]1)c(C)n2C	/	17*	57	20	23	-43
COc1ccc(CCNC(=O)c2cc(C(=O)c3cc(Cl)ccc3O)cn(CCc3ccc(OC)cc3)c2=O)cc1	-9	0	80*	/	/	-23
O=C(Nc1c(Cl)cccc1Cl)Oc1cccc2cccnc12	/	0	73*	26	2	-1
Cc1ccccc1C[n+]1cccc2ccccc21	20	0	24	6	50*	4
CCCNC(=O)COc1nc2ccccc2nc1N1CCOCC1	3	0	103*	13	3	33
O=c1cc(-c2ccccc2)[nH]c2ccc(F)cc12	-7	4	11	58*	-3	/
C[C@@H]1CN([C@H](C)CO)C(=O)c2cc(NC(=O)Nc3ccc(F)cc3)ccc2O[C@@H]1CN(C)C(=O)Nc1cccc2ccccc12	-4	0	70*	9	-1	-5
COCCNC(=O)c1cccc2c1-c1ccccc1C2=O	-3	0	-13	2	1	-12
O=C1C=C(NCCc2cc(Br)c(O)c(Br)c2)C(=O)c2ncccc21	/	0	101*	19	-6	-52
